Rows were chosen to be rich in hits. Some 3.7% of all compounds tested hit in one or more screens of this group.
EP2 antag – EP2 receptor (human) inhibition; P43116; C6 glioma cells expressing human EP2, cAMP TR-FRET; cells stimulated with saturating PGE2; inhibition, % at 25 µM; 0.52% of 260,000 active; AID 1422;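 active means percent inhibition above 40 after rounding to a whole number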;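 further: rat C6 glioma host cells with rolipram phosphodiesterase inhibitor present; the protocol text gives 20 µM as final concentration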
Target sequence (P43116 whole entry, looked up): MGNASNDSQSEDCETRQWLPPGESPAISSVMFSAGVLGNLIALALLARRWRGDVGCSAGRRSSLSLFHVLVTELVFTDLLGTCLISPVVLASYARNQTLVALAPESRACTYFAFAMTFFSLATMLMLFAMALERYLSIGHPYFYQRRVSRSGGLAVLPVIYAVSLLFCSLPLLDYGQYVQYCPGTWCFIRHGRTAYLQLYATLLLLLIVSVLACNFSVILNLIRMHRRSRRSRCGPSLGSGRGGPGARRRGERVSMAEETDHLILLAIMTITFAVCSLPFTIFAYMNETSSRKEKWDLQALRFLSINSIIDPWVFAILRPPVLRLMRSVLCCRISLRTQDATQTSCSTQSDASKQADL
EP2 modulator – EP2 receptor (human) modulation; P43116; induction, % at 25 µM; EP2-expressing cells, cAMP HTRF FRET, PGE2 co-stimulation; AID 940; 0.83% of 260,000 active;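 active means compounds whose cAMP rise, as percent of the full-agonist control response, exceeds 60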;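 further: rat C6 glioma line stably carrying human EP2 under a CMV promoter; the protocol text gives 20 µM as final concentration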
OX1R antag-1 – OX1R (human) antagonism. 1.8% of 330,000 active. inhibition, % at 6.6 µM. OX1R-expressing cells, FRET antagonist read-out; in the data active means inhibition mostly above about 38%, no sharp cut-off; inactive means mostly below about 40%
OX1R antag-2 – human HCRTR1 antagonism; AID 434989; 0.43% of 330,000 active; CHO/OX1R cells, Fluo-8 calcium fluorescence, orexin A; inhibition, % at 5 µM;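 active means inhibition above its plate's threshold, mean inhibition of all tested compounds on the plate plus 3 SD, cut at about 37% in these data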
GPR7 antagonist – antagonists of human GPR7 (neuropeptides B/W receptor 1) | inhibition, % at 4.4 µM | AID 1861 | P48145 | 1.1% of 290,000 active | GPR7-expressing cells, fluorescence antagonist assay; in the data active means inhibition above about 16%, passing the limit was not always enough;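 further: cells stimulated with the agonist NPW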
CHO parental Ca – counter-screen: ATP calcium response change in parental CHO cells; parental CHO-K1, ATP-induced calcium, Fluo-8 fluorescence; inhibition, % at 5.6 µM; 0.63% of 330,000 active; AID 463079;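 active means inhibition above that plate's mean sample inhibition plus 3 SD, cut at about 26% in these data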
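Measured by: calcium-sensitive Fluo-8 fluorescence / Test system: CHO parental line / Controls: ATP-challenged DMSO wells low, unchallenged DMSO wells high / Measure: % inhibition / Compound: single nominal dose of 5.6 µM per compound / Replicates: single well per compound, no replicates / Reagent: ATP as calcium-mobilizing challenge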
GPR7 antag conf – confirmation of human GPR7 antagonists; GPR7-expressing cells, calcium fluorescence antagonist mode; shares compounds with GPR7 antagonist; 52% of 2,400 active; inhibition, % at 4.4 µM; in the data active means inhibition above about 24%;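 further: stimulated with the GPR7 agonist NPW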
MCHR1 antagonist – MCHR1 (human) antagonism in GPR7 counter-screen; shares compounds with GPR7 antagonist; inhibition, % at 4.4 µM; AID 2148; 62% of 2,400 active; MCHR1-expressing cells, fluorescence antagonist assay; in the data active means inhibition above about 22%
Hits are given with their value; - = inactive; . = no result given.

SMILES | EP2 antag | EP2 modulator | OX1R antag-1 | OX1R antag-2 | GPR7 antagonist | CHO parental Ca | GPR7 antag conf | MCHR1 antagonist
COC(=O)C1=C(c2cccc(C#N)c2)C[C@@H]2CC[C@H]1N2C(=O)NC1CC1 | . | . | - | - | . | - | . | .
CC/C(=N\NC(=O)c1ccccc1Cl)c1c(O)n(C2CCCCC2)c(=O)[nH]c1=O | . | . | - | - | 35 | - | - | -
Cc1nn(C)c(C)c1P(=S)(c1c(C)nn(C)c1C)N(C)C | - | - | - | - | 26 | - | - | -
CCC1(CC)C(=O)NC(=NCCc2c[nH]c3ccccc23)NC1=O | - | - | - | - | 28 | - | - | -
NCCc1c[nH]c2ccccc12 | - | - | - | - | - | - | . | .
O=C(c1ccccc1)C1CCCN(Cc2nc(-c3cnccn3)no2)C1 (centres undefined) | - | - | - | - | - | - | . | .
CCCCOc1ccc(CCN)cc1Cl | - | - | - | - | 29 | - | 26 | 30
CCc1ccc(NC(=O)CN2CC(c3ccccc3)CC2=O)cc1 (centres undefined) | - | - | - | - | - | - | . | .
COc1ccc(C(=O)C2CCCN(Cc3ccon3)C2)cc1OC (centres undefined) | - | - | - | - | - | - | . | .
Cc1[nH]c2ccc(OC(F)(F)F)cc2c1CCNCc1ccc(Cl)cc1 | . | . | . | . | - | . | . | .
C=C(C=O)CC1CC(O)[C@]2(C)OC3CC4OC5C[C@]6(C)O[C@]7(C)CCC8OC9C[C@]%10(C)OC%11C(C)=CC(=O)OC%11CC%10OC9C[C@@H](C)C8OC7CC6O[C@]5(C)CC5OC5C4OC3CC2O1 (some centres undefined) | - | - | - | - | - | - | . | .
Oc1ccc(/C=N/NP(=S)(c2ccccc2)c2ccccc2)c(O)c1O | - | - | - | - | - | - | . | .
CCOC(=O)C(O)(c1ccc(NC(=S)NC(=O)c2ccc(Cl)cc2Cl)cc1)C(F)(F)F (centres undefined) | - | - | - | 71 | 60 | 57 | 86 | 93
CC(=O)O[C@@H]1CC[C@]2(C)C3CC[C@]4(C)C(=O)[C@H](O)CC4C3[C@@H](OC(C)=O)C[C@H]2C1 (some centres undefined) | . | . | - | - | . | - | . | .
CCN(CC)c1ccc(/C=C/[N+](=O)[O-])cc1 | - | - | - | 53 | 22 | 51 | 55 | 84
CCOC(=O)C(NC(=O)CC)(Nc1ccc(C(O)(C(=O)OCC)C(F)(F)F)cc1C)C(F)(F)F (centres undefined) | - | - | - | - | - | - | . | .
CCOc1cccc(CNCCc2c(C)[nH]c3ccc(OC(F)(F)F)cc23)c1O | . | . | - | 55 | 53 | 85 | 84 | 95
CCn1cc(C=C2C(=O)N(C)C(=O)N(C)C2=O)c2ccccc21 | . | . | - | - | 32 | - | - | -
CCOC(=O)C(O)(c1ccc(NC(=S)NC(=O)c2ccc(Cl)cc2Cl)c(C)c1)C(F)(F)F (centres undefined) | - | - | - | 47 | 88 | 50 | 93 | 97
CCC1=Nc2cc(C(=O)N3CCC4(CC3)OCCO4)ccc2Sc2ccc(Br)cc21 | . | . | - | - | - | - | . | .
COC(=O)C(O)(c1ccc(NC(=S)NC(=O)c2ccc(Cl)cc2Cl)cc1)C(F)(F)F (centres undefined) | - | - | - | - | 33 | - | 56 | 60
CC(=NCCN1CCCCC1)c1c(O)n(-c2ccccc2)c(=O)[nH]c1=O | - | - | - | - | - | - | . | .
CCOc1ccc(-c2cc(C)[n+](CCc3ccc(OC)c(OC)c3)c(-c3ccc(OCC)cc3)c2)cc1 | . | . | . | . | 54 | . | 66 | 61
CC(=O)c1cn(CC(=O)NCCc2c[nH]c3ccccc23)c2ccccc12 | - | - | - | - | 25 | - | - | 51
Cc1[nH]c2ccc(OC(F)(F)F)cc2c1CCNCc1cccc([N+](=O)[O-])c1 | . | . | - | - | 43 | 29 | 35 | 75
CCOc1ccc(-c2cc(C)[n+](CCO)c(-c3ccc(OCC)cc3)c2)cc1 | - | - | - | - | - | - | . | .
